We go through 23 compounds from ChEMBL document CHEMBL1133540, “4-Aminoquinolines: novel nociceptin antagonists with analgesic activity” (J Med Chem, 2000).

One test addresses Mu-type opioid receptor (Homo sapiens, UniProt P35372). The test is described as follows: Inhibition of [3H]diprenorphine (0.33 nM) binding from human Opioid receptor mu 1 expressed in CHO-K1 cells. The test is classed as cell-based. A digest of the protocol: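 CHO-K1 membranes expressing human μ-opioid receptor in 50 mM Tris-HCl pH 7.4 with 5 mM MgCl2 and 10% sucrose. Incubated 2.5 h at room temperature with 0.33 nM [3H]diprenorphine over a compound concentration range. Filtration and scintillation counting. Nonspecific binding defined with 10 μM naloxone. Ki given as mean ± SE, n=3.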

Test [1] concerns the target Kappa-type opioid receptor (Homo sapiens, UniProt P41145). The test is described as follows: Inhibition of [3H][…] (0.55 nM) binding from human Opioid receptor kappa 1.
The target in test [2] is Delta-type opioid receptor (Homo sapiens, UniProt P41143). The test is described as follows: Inhibition of [3H]naltrindole (0.55 nM) binding from human Opioid receptor delta 1 expressed in CHO-K1 cells. The test is classed as cell-based. A digest of the protocol: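 Human δ-opioid receptor from CHO-K1 membranes in 50 mM Tris-HCl pH 7.4, 5 mM MgCl2, 10% sucrose. Incubated 1 h at room temperature with 0.55 nM [3H]naltrindole and varied compound concentrations. Filter-bound radioactivity counted. 10 μM naloxone defined nonspecific binding. Ki as mean ± SE, n=3.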
Chain of Delta-type opioid receptor (P41143 whole entry): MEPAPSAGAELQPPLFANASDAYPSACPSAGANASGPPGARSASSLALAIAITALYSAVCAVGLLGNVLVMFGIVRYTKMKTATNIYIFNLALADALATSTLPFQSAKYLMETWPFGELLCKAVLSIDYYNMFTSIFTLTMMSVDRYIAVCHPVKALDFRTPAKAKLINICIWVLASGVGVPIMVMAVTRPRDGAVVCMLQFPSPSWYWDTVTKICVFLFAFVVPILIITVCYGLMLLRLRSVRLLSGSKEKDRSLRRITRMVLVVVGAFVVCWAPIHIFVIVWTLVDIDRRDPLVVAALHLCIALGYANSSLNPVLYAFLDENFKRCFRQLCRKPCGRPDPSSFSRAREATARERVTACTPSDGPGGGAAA

For test [3], the target named is T1, Nociceptin receptor (Homo sapiens, UniProt P41146). The test is described as follows: Ability to displace [3H]nociceptin ( 0.5 nM ) binding from Opioid receptor like 1 expressed in HeLa cells. It counts as cell-based. In outline: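 Membranes from HeLa cells expressing human ORL1 (25 μg protein/mL) in 50 mM Tris pH 8.5 with 2 mM EDTA, 0.1 mM p-aminophenylmethanesulfonyl fluoride and 2 mg/mL BSA. Incubated 30 min at room temperature with 0.5 nM [3H]nociceptin and varied compound concentrations. Bound radioactivity was collected by filtration and counted by scintillation. Nonspecific binding was set with 1 μM unlabeled nociceptin.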
T1 sequence (P41146 whole entry): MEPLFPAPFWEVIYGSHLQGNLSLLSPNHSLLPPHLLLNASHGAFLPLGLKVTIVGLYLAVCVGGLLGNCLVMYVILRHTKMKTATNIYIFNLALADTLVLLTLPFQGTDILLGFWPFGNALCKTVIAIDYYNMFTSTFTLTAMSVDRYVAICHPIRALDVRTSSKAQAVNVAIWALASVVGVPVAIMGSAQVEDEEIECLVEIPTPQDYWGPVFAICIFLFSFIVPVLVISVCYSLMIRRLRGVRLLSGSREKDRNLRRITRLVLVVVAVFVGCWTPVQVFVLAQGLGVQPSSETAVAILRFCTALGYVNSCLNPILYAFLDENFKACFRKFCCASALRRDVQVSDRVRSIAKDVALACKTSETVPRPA

Test [4] has as its target T1, Nociceptin receptor. The test is described as follows: Percent inhibition of [3H]nociceptin ( 0.5 nM ) binding at 10 uM. A digest of the protocol: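 Single-point test at 10 μM compound against 0.5 nM [3H]nociceptin binding to human ORL1 in HeLa cell membranes. Buffer was Tris pH 8.5 with EDTA, protease inhibitor and BSA; incubation 30 min at room temperature. Filtration and scintillation counting. Specific binding = total minus binding in 1 μM unlabeled nociceptin. Read-out was percent inhibition.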

In test [5] the target is T1, Nociceptin receptor. The test is described as follows: Compound was evaluated for its ability to displace [3H]nociceptin ( 0.5 nM ) binding from Opioid receptor like 1 expressed in HeLa cells. The test is classed as cell-based. In outline: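 Membranes from HeLa cells expressing human ORL1 (25 μg protein/mL) in 50 mM Tris pH 8.5 with 2 mM EDTA, 0.1 mM p-aminophenylmethanesulfonyl fluoride and 2 mg/mL BSA. Incubated 30 min at room temperature with 0.5 nM [3H]nociceptin and varied compound concentrations. Bound radioactivity was collected by filtration and counted by scintillation. Nonspecific binding was set with 1 μM unlabeled nociceptin. Ki reported as mean ± SE, n=3-6.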

Test [6] in a line: Effect of compound on nociceptin-induced allodynia :Values are the mean ( SE of allodynia score at 20 min. significantly different from control (nociceptin alone) by the Mann-Whitney U-test. The test is classed as functional.
Test [7] is described as follows: Effect of compound on nociceptin-induced allodynia :Values are the mean ( SE of allodynia score at 20 min. It counts as functional. In outline:
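Male ICR mice, 4 weeks old, unanesthetized; nociceptin (50 pg/5 μL) injected intrathecally. Test compound 0.3 mg/kg suspended in 0.5% methyl cellulose, or vehicle as control, given orally 60 min before nociceptin. Allodynia score read at 20 min; mean ± SE, n = 9; Mann–Whitney U-test versus nociceptin-alone control.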

SMILES strings stand for the structures.

Chain of Kappa-type opioid receptor (P41145 whole entry): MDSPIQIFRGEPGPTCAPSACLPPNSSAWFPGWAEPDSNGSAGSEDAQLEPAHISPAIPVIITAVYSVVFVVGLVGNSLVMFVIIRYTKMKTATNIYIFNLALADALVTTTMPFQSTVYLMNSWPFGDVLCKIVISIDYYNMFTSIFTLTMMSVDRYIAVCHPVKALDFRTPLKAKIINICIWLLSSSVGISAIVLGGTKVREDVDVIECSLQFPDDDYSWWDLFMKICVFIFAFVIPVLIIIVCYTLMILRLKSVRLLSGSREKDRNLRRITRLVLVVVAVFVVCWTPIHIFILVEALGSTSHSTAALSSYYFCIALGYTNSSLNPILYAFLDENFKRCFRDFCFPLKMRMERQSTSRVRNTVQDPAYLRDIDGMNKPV
Chain of Mu-type opioid receptor (P35372 whole entry): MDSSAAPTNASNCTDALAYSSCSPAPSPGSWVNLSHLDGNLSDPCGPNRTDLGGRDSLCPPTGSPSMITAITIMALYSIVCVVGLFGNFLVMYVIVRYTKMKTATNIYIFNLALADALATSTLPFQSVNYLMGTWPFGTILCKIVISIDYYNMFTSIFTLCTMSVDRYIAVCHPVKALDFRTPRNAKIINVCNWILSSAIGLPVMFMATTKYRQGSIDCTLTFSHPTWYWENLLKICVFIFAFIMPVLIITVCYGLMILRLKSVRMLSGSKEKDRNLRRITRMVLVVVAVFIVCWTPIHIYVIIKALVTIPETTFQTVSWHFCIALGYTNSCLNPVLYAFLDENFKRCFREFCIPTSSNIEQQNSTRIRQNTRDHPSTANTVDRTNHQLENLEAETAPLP

For `CCc1ccc(OCc2ccccc2C(=O)Nc2ccc3nc(C)cc(N)c3c2)cc1`, the Ki (in general, a measure of affinity in units of concentration, obtained from inhibition or displacement) worked out at 103 nM on Mu-type opioid receptor, 1060 nM in test [1], 8650 nM in test [2] and 8.2 nM at Nociceptin receptor [3].

As to `Cc1cc(N)c2cc(NC(=O)c3ccccc3CCCc3ccccc3)ccc2n1`, the inhibition – broadly, the change of the read-out against control, counted positive when it falls – on Nociceptin receptor [4] amounted to 98%. The compound also displayed a Ki on Nociceptin receptor [3] of 121 nM.

As to `Cc1cc(N)c2cc(NC(=O)c3ccccc3COc3ccc(N)cc3)ccc2n1`, the inhibition constant (Ki) on Nociceptin receptor [3] stood at 82.4 nM.

For the compound `Cc1ccc(CCc2ccccc2C(=O)Nc2ccc3nc(C)cc(N)c3c2)cc1`, on Nociceptin receptor [3], the affinity corresponds to a Ki of 88.5 nM.

For the compound `Cc1cc(N)c2cc(NC(=O)c3ccccc3CCc3ccccc3)ccc2n1`, the inhibition at Nociceptin receptor [4] was 90.5%. Moreover, the affinity at Nociceptin receptor [5] corresponds to a Ki of 79.9 nM.

In turn, `Cc1cc(N)c2cc(NC(=O)c3ccccc3COc3ccc(C(F)(F)F)cc3)ccc2n1` returned a Ki at Nociceptin receptor [3] of 1.8 nM.

On to `Nc1ccnc2ccc(NC(=O)c3ccccc3COc3ccc(Cl)cc3)cc12`, for which, at Nociceptin receptor [3], the Ki was determined as 85.6 nM.

Regarding `Cc1cc(N)c2cc(NC(=O)c3ccccc3COc3ccc(Cl)cc3)ccc2n1`, on Nociceptin receptor [3], the affinity, expressed as Ki, was 2.2 nM.

Compound `Cc1cc(N)c2cc(NC(=O)c3ccccc3Cc3ccccc3)ccc2n1` had an inhibition on Nociceptin receptor [4] of 45.4%.

In turn, `Cc1cc(N)c2cc(NC(=O)c3ccc(CCc4ccccc4)cc3)ccc2n1` gave an inhibition on Nociceptin receptor [4] of 48.4%.

The compound `CCCc1cc(N)c2cc(NC(=O)c3ccccc3COc3ccc(Cl)cc3)ccc2n1` gave a Ki at Nociceptin receptor [3] of 1.8 nM.

The compound `Cc1cc(N)c2cc(NC(=O)c3ccccc3-c3ccccc3)ccc2n1` gave an inhibition at Nociceptin receptor [4] of 51.7%. At Nociceptin receptor [3], this compound displayed an inhibition constant Ki of 369 nM.

Compound `CCc1cc(N)c2cc(NC(=O)c3ccccc3COc3ccc(Cl)cc3)ccc2n1` displayed a Ki on Nociceptin receptor [3] of 1.8 nM. This lies in the single-digit nanomolar range.

`Cc1cc2ccc(NC(=O)c3ccccc3COc3ccc(Cl)cc3)cc2c(N)n1` showed a Ki on Nociceptin receptor [3] of 37.3 nM.

Take `Cc1cc(N)c2cc(NC(=O)c3ccccc3)ccc2n1`: the inhibition at Nociceptin receptor [4] was 32.9%.

At Nociceptin receptor [4], `Cc1cc(N)c2cc(NC(=O)c3ccccc3COc3ccccc3)ccc2n1` yielded an inhibition of 93.6%. The Ki at Nociceptin receptor [5] was 50.7 nM.

Regarding `Cc1cc(N)c2cc(NC(=O)c3cccc(CCc4ccccc4)c3)ccc2n1`, the inhibition at Nociceptin receptor [4] was 23%.

Consider `Cc1cc(N)c2cc(NC(=O)c3ccccc3COc3cccc(Cl)c3)ccc2n1`, for which, at Nociceptin receptor [3], the inhibition constant (Ki) was 20.4 nM.

The compound `CC(C)C[C@H](NC(=O)[C@H](CCCCN)NC(=O)[C@H](CCCN=C(N)N)NC(=O)[C@H](C)NC(=O)[C@H](CO)NC(=O)[C@H](CCCCN)NC(=O)[C@H](CCCN=C(N)N)NC(=O)[C@H](C)NC(=O)CNC(=O)[C@@H](NC(=O)[C@H](Cc1ccccc1)NC(=O)CNC(=O)CNC(=O)[C@@H](N)Cc1ccccc1)[C@@H](C)O)C(=O)N[C@@H](C)C(=O)N[C@@H](CC(N)=O)C(=O)N[C@@H](CCC(N)=O)C(=O)O.CCc1ccc(OCc2ccccc2C(=O)Nc2ccc3nc(C)cc(N)c3c2)cc1` returned an Allodynia score in test [6] of less than 3.11.

With `Cc1ccc(OCc2ccccc2C(=O)Nc2ccc3nc(C)cc(N)c3c2)cc1`, the Ki at Nociceptin receptor [3] worked out at 7 nM.

In turn, `Cc1cc(N)c2cc(NC(=O)c3ccccc3COc3ccc(Br)cc3)ccc2n1` came in with a Ki at Nociceptin receptor [3] of 2.6 nM.

In the case of `CC(C)C[C@H](NC(=O)[C@H](CCCCN)NC(=O)[C@H](CCCNC(=N)N)NC(=O)[C@H](C)NC(=O)[C@H](CO)NC(=O)[C@H](CCCCN)NC(=O)[C@H](CCCNC(=N)N)NC(=O)[C@H](C)NC(=O)CNC(=O)[C@@H](NC(=O)[C@H](Cc1ccccc1)NC(=O)CNC(=O)CNC(=O)[C@@H](N)Cc1ccccc1)[C@@H](C)O)C(=O)N[C@@H](C)C(=O)N[C@@H](CC(N)=O)C(=O)N[C@@H](CCC(N)=O)C(=O)O`, the Allodynia score in test [7] turned out to be 7.11.

On Nociceptin receptor [3], `Cc1cc(N)c2cc(NC(=O)c3ccccc3COc3ccc(O)cc3)ccc2n1` yielded a Ki of 46.7 nM.
